Compound activity deposited in PubChem BioAssay by The Scripps Research Institute Molecular Screening Center.
Rows were chosen to be rich in hits. Some 1.2% of all compounds tested hit in one or more screens of this group.
TPT1 inh = inhibitors of Candida albicans tRNA 2'-phosphotransferase TPT1; recombinant caTPT1, FP RNA substrate dephosphorylation; inhibition, % at 5 µM; hit rate 0.81% among 300,000;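 active = inhibition above the mean of all tested compounds plus 3 SD, set per screening campaign, cut at about 24% in these data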
IDE cell inh = inhibitors of human insulin-degrading enzyme in cells; hit rate 0.41% among 320,000; HEK cells, FAbetaB cleavage, fluorescence polarization; inhibition, % at 5.59 µM;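 active = percent inhibition above the average of all tested compounds plus 3 SD, set per screening campaign, cut at about 16% in these data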;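 note: IDE supplied by intact live HEK cells; FP after avidin binding of uncleaved biotin substrate so inhibition keeps polarization high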
IDE act = activators of human insulin-degrading enzyme in cells; P14735; HEK cells, FAbeta-B cleavage, fluorescence polarization; 0% vehicle, 100% cell-free pure enzyme wells; activation, % at 5.96 µM; hit rate 0.073% among 340,000;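 active = activation above the mean of all tested compounds plus 3 SD, set per screening campaign, cut at about 17% in these data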
proCasp3 act = procaspase-3 (human) activation; AID 463141; activation, % at 8.5 µM; recombinant procaspase-3 D3A, Ac-DEVD-pNA absorbance 405 nm; P42574; hit rate 0.11% among 330,000;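 active = activation above the mean of all tested compounds plus 3 SD, cut at about 21% in these data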
Target sequence (P42574 whole entry D9A/D28A/D175A): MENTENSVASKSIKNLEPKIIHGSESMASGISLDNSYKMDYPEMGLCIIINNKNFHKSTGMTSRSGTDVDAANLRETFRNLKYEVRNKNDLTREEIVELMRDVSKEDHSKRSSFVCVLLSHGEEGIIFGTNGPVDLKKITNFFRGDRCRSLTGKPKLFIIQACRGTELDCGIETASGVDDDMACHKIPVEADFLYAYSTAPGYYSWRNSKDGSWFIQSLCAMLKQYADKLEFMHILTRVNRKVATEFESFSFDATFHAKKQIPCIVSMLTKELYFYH
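material = Procaspase-3 D3A mutant | probe or stimulus = Ac-DEVD-pNA | compound = single dose, 8.5 µM nominal compound, 0.8% DMSO | timing = 1 h preincubation, 2 h reaction | measured by = 405 nm absorbance of p-nitroaniline, reads at 0 and 120 min | benchmarks = DMSO-only low control, 5 µM PC-3 D3A high control | repeats = singlicate, each compound tested once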
proCasp7 act = activates human procaspase-7, counter-screen for procaspase-3 activators; recombinant procaspase-7, Ac-DEVD-pNA absorbance 405 nm; D23A/D198A/D206A triple mutant, cannot self-cleave; scale: DMSO 0, 5 µM enzyme 100; hit rate 0.093% among 330,000; activation, % at 8.5 µM;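 active = percent activation above the screen-wide mean plus 3 SD, cut at about 25% in these data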
Target sequence (P55210 whole entry D23A/D198A/D206A): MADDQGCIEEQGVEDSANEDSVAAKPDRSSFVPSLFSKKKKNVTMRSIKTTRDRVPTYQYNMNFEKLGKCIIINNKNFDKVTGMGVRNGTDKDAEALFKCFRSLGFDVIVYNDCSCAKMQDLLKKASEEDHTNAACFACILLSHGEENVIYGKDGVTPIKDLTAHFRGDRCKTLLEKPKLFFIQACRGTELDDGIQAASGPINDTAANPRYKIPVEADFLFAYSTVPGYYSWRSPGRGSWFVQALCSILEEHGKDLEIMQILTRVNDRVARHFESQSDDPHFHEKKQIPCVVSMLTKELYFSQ
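Assay system: Uncleavable procaspase-7 mutant enzyme / Input: 2 µM procaspase-7 mutant as dispensed / Dosing: single nominal 8.5 µM compound dose, 0.8% DMSO final / Timing: 1 h enzyme–compound preincubation and 2 h substrate reaction, both 25 °C / Detection: p-Nitroaniline absorbance at 405 nm, read at 0 and 120 min / Replication: singlicate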
caTPT1 confirm = TPT1 (C. albicans) inhibition, confirmation; shares compounds with TPT1 inh; recombinant caTPT1, fluorescence polarization, RNase T1 coupled; inhibition, % at 5 µM; hit rate 74% among 2,400; AID 2149;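 active = inhibition above the primary screen limit, the mean inhibition of all tested compounds plus 3 SD, cut at about 25% in these data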
RNase T1 counter = counter-screen for TPT1 inhibitors: inhibitors of Aspergillus oryzae RNase T1; shares compounds with TPT1 inh; RNase T1 cleavage, fluorescence polarization, 1536-well; inhibition, % at 5 µM; hit rate 83% among 2,400;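 active = inhibition above the solvent-only control well mean plus 3 SD, limit set per screening run, cut at about 23% in these data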;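 note: inhibitors block cleavage so intact labeled substrate keeps polarization high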
Target sequence (P00651 whole entry, looked up): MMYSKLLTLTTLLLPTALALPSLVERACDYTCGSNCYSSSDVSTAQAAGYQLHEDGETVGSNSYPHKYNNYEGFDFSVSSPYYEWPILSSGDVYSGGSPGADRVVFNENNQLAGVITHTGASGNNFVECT
IDE cell inh cf = confirmation of human insulin-degrading enzyme inhibitors in cells; shares compounds with IDE cell inh; HEK cells, FAbetaB cleavage, fluorescence polarization; inhibition, % at 5.59 µM; hit rate 51% among 1,200; AID 435028;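 active = mean inhibition across triplicate wells above the cutoff set by the earlier primary insulin-degrading enzyme screen, cut at about 16% in these data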
HEK cytotox = HEK cell cytotoxicity, counter-screen for IDE inhibitors | shares compounds with IDE cell inh | HEK293 cytotoxicity, ATP luminescence | inhibition, % at 5.59 µM | hit rate 28% among 1,200; in the data active = inhibition above about 22%
Numbers stand for hits; - = inactive; . = not tested or not shown; + = active, no number.

SMILES	TPT1 inh	IDE cell inh	IDE act	proCasp3 act	proCasp7 act	caTPT1 confirm	RNase T1 counter	IDE cell inh cf	HEK cytotox
O=C(CCCNC(=O)c1ccc(Cl)cc1)NCc1ccccc1F	-	-	-	-	-	.	.	.	.
COc1ccc(Cl)cc1C(=O)Nc1cccc(-c2ccc3nncn3n2)c1	38.4	16.9	-	-	-	54.9	28.4	-	22.2
CC1C/C(=C/c2cccn2C)C(=O)/C(=C/c2cccn2C)C1 (stereo not drawn)	190.6	38.9	-	-	-	187.0	169.6	94.4	22.9
CSc1nc(-c2ccccc2)nc(NC(=O)c2ccccc2)c1C(C)=O	-	-	-	-	-	.	.	.	.
CCCCN1C(=O)/C(=C/C=C2\Oc3ccccc3N2CC)SC1=S	.	.	-	.	.	.	.	.	.
Cc1c(NC(=O)CN2CCN(c3ccc(O)cc3)CC2)c(=O)n(-c2ccccc2)n1C	-	-	-	-	-	.	.	.	.
Cn1c(N)c(-c2ccccc2)c2ccc([N+](=O)[O-])cc2c1=O	84.2	25.1	-	-	-	89.0	91.5	25.4	26.7
CCN1C(=O)/C(=C/C=C2/SCCN2C)SC1=S	+	26.5	-	-	-	168.2	157.4	68.9	-
O=c1cc(COc2ccc(Cl)c(Cl)c2)nc2sccn12	-	-	-	-	-	.	.	.	.
COc1ccc(CN(C)C(=O)C2CCN(S(=O)(=O)c3cccs3)CC2)cc1F	.	-	-	-	-	.	.	.	.
CCN1C(=O)/C(=C/C=C2/Sc3ccccc3N2CCO)SC1=S	39.7	20.1	-	-	-	32.9	45.5	19.2	-
CCOCC(=O)Nc1cc([N+](=O)[O-])ccc1OC	-	-	-	-	-	.	.	.	.
CCCCN1C(=O)/C(=C/C=C2/CC(C)(C)CN2C)SC1=S	169.1	106.7	-	-	-	173.5	159.7	148.6	28.4
COc1cc(/C=C2\SC(=S)N(NC(=O)c3ccc(O)c(OC)c3)C2=O)ccc1O	34.5	108.7	-	-	-	44.2	58.3	88.8	-
COc1cc(/C=C2/CC/C(=C/c3ccc(O)c(OC)c3)C2=O)ccc1O	112.7	24.2	-	-	-	117.0	118.7	35.5	31.9
CCOc1cc(/C=C2\SC(=S)N(NC(=O)c3cccnc3)C2=O)ccc1O	50.1	40.7	.	-	-	38.6	54.0	148.2	-
CCCc1cc(=O)[nH]c(SCC(=O)NC2(C#N)CCCCC2)n1	.	-	-	-	-	.	.	.	.
CCOc1ccc(C(=O)CCC(=O)NCC(=O)Nc2c(C)cccc2C)cc1	.	-	-	-	-	.	.	.	.
CCCN1C(=O)/C(=C/C=C2\N(CC)c3ccccc3C2(C)C)SC1=S	177.8	16.1	-	-	-	138.4	125.2	114.3	-
O=C(OCCN1C(=O)c2cccc3c(N4CCOCC4)ccc(c23)C1=O)c1cccc(Cl)c1	49.0	91.2	.	-	-	62.0	69.8	81.2	38.3
O=C(CSCc1nc2c(nnn2Cc2ccc(F)cc2)c(=O)[nH]1)Nc1cccc(C(F)(F)F)c1	-	-	-	-	-	.	.	.	.
CN(c1ccccc1)c1ccc(/C=C/[N+](=O)[O-])cc1	41.9	32.3	-	-	-	54.7	71.4	26.0	116.6
COc1cc(/C=C2\SC(=S)N(NS(=O)(=O)c3ccc(C)cc3)C2=O)ccc1O	29.9	72.0	-	-	-	36.0	47.8	160.8	-
O=C(CN1C(=O)S/C(=C\c2cc(Cl)c(O)c(Cl)c2)C1=O)Nc1ccccc1	95.6	20.8	-	-	-	99.7	108.3	22.5	-
CCN(CC)c1ccc2c(c1)OC(N)=C(C#N)C2c1cccnc1 (stereo not drawn)	71.5	49.2	-	-	-	56.7	64.5	30.8	70.0
SMILES	TPT1 inh	IDE cell inh	IDE act	proCasp3 act	proCasp7 act	caTPT1 confirm	RNase T1 counter	IDE cell inh cf	HEK cytotox
O=C(OCCN1C(=O)c2cccc3c(N4CCOCC4)ccc(c23)C1=O)c1ccccc1Cl	53.0	112.7	-	-	-	63.2	69.7	96.2	49.5
O=C(CC(=O)c1ccccc1)Nc1ccc([N+](=O)[O-])cc1	.	.	-	.	.	.	.	.	.
CCN(C(=O)COC(=O)c1cccnc1SC)c1c(N)n(Cc2ccccc2)c(=O)[nH]c1=O	.	-	-	-	-	.	.	.	.
Oc1c(Cl)cc(Cl)cc1/C=C/c1ccc2cccc(O)c2n1	56.1	33.0	-	-	-	51.5	59.2	54.2	-
S=C(NCCc1ccccc1)NC1CC2CCC(C1)N2Cc1ccccc1 (stereo not drawn)	-	-	-	-	-	.	.	.	.
COC(=O)[C@]1(C)N[C@H](CN(C)S(=O)(=O)c2ccccc2)[C@@H]2C(=O)N(Cc3ccccc3)C(=O)[C@@H]21	.	-	-	-	-	.	.	.	.
N#C/C(=C\c1ccc(O)cc1)c1nc2ccccc2o1	101.6	42.8	-	-	-	113.9	115.7	118.6	-
COc1cc(/C=C2\COC/C(=C\c3ccc(O)c(OC)c3)C2=O)ccc1O	-	-	-	-	-	.	.	.	.
CN1/C(=C\C=C2/SC(=S)N(CC(=O)O)C2=O)C(C)(C)c2ccccc21	78.6	132.6	-	-	-	74.5	78.3	25.9	-
COc1ccccc1C(=O)Nc1sc2c(c1C(N)=O)CCCC2	-	-	-	-	-	.	.	.	.
COc1cc(/C=C2\SC(=Nc3ccccc3)N(CCc3c[nH]c4ccccc34)C2=O)ccc1OC(C)C(=O)O (stereo not drawn)	-	-	-	-	-	.	.	.	.
COc1cc(/C=C/c2nc3ccccc3c(=O)[nH]2)cc(Cl)c1O	40.6	26.8	-	-	-	71.5	74.4	99.5	-
COc1cc(/C=C(\C#N)c2nc3ccccc3o2)ccc1O	163.5	87.6	-	-	-	169.9	156.3	83.9	-
O=C(CNC(=O)c1ccc(S(=O)(=O)N2CCCC2)cc1)N/N=C/c1ccccc1Cl	-	-	-	-	-	.	.	.	.
COc1ccc(C(=O)/C=C/c2ccc(N(C)C)cc2)c(OC)c1	100.9	81.7	-	-	-	103.3	102.2	25.9	47.2
CC(C)(C)C(=O)Nc1sc2c(c1C#N)CCCCC2	-	-	-	-	-	.	.	.	.
Nc1cc(N)nc(CS)n1	-	-	-	-	-	.	.	.	.
COc1cc(/C=C2\SC(=S)N(NS(=O)(=O)c3ccccc3)C2=O)ccc1O	30.8	74.3	-	-	-	34.4	41.6	160.8	-
O=C(COc1cc(F)ccc1[N+](=O)[O-])NCCCc1ccccc1	-	-	-	-	-	.	.	.	.
O=C(OCCN1C(=O)c2cccc3c(N4CCOCC4)ccc(c23)C1=O)c1ccc(Cl)cc1Cl	59.3	49.3	-	-	-	64.4	70.5	48.5	61.5
